In the library only some 2.4% were active in any assay of this set; here they are far more common.
NadD block: inhibitors of Staphylococcus aureus NadD; AID 602399; 0.78% of 360,000 active; inhibition, % at 20 µM; purified NadD enzyme, colorimetric absorbance read-out; in the data active means inhibition above about 26%
Scp1 inh: Scp-1 (human) phosphatase inhibition | Recombinant Scp1, phosphopeptide, malachite green phosphate absorbance | 0.88% of 340,000 active | inhibition, % at 20 µM | Q9GZU7;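 active means inhibition above about 50% at 20 µM, limit read from the data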;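 further: plate controls were DMSO wells with enzyme for no effect and wells lacking enzyme for full effect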
Target sequence (Q9GZU7 76-261 limits assumed): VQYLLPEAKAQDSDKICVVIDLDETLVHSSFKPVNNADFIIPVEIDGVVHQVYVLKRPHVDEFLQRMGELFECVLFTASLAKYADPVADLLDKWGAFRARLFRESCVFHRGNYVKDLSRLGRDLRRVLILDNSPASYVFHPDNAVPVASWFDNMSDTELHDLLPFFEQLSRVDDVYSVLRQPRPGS
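assay system = SCP-1 phosphatase catalytic domain, residues 76-261 | buffer or medium = 50 mM Tris acetate pH 5.5, 0.005% Tween-20, 10 mM MgCl2 | incubation = enzyme reaction 45 min at room temperature, colour 5 min, stabilisation 30 min | signal = Phosphate-binding colour reagent, absorbance read at 630 nm | measure = % inhibition at 20 µM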
LMPTP block: LMPTP (human) inhibition; 0.22% of 360,000 active; P24666; AID 651560; inhibition, % at 20 µM; recombinant LMPTP-A, OMFP fluorogenic substrate, fluorescence intensity;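 active means compounds that cut the enzyme signal by at least half of the control window in the single-dose screen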;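 further: plate controls were DMSO wells with enzyme plus substrate for no effect and substrate without enzyme for full effect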
Target sequence (P24666 whole entry, looked up): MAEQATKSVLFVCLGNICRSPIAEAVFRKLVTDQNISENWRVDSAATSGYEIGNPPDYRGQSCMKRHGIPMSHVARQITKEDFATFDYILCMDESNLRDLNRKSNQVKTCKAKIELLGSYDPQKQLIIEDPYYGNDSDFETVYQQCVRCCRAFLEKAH
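Test system – LMPTP-A enzyme · Amount – LMPTP-A at 0.625 nM final in the reaction · Buffer or medium – Bis-Tris pH 6.0, DTT, detergent · Reagent – OMFP 400 µM · Doses – single 20 µM dose · Schedule – reaction 50 min, room temperature, dark · Detection – fluorescence intensity of OMFP turnover product · Evaluation – percent inhibition versus substrate-only and uninhibited controls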
SUMO1 PPI mod: modulators of human SUMO1-mediated protein-protein interactions | P63165 | SUMO1 binding to a labelled peptide, TR-FRET, 1 h | inhibition, % at 20 µM | 0.33% of 360,000 active; in the data active means inhibition above about 37%
Target sequence (P63165 whole entry, looked up): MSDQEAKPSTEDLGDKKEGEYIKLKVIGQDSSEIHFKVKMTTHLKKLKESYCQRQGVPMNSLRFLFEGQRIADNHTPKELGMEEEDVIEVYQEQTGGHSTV
STEP inh: inhibitors of human striatal-enriched phosphatase STEP | recombinant STEP, OMFP fluorogenic substrate, fluorescence | AID 588621 | 0.25% of 360,000 active | inhibition, % at 20 µM | P54829;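 active means inhibition at 20 µM, scaled per plate between control wells, above about 37%, limit read from the data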;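 further: 0% = DMSO with enzyme and substrate and 100% = substrate only without enzyme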
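Assay system: isolated STEP enzyme. Buffer or medium: pH 6.0 Bis-Tris with DTT and Tween 20. Also added: fluorogenic phosphatase substrate OMFP at 25 µM final. Dosing: 20 µM, 1% DMSO. Timing: 20 min reaction, room temperature, in the dark. Measured by: fluorescence intensity, excitation 480 nm, emission 540 nm. Evaluation: normalized % inhibition.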
DNMT1 inh: inhibitors of human DNMT1; DNMT1 molecular beacon, Hinp1I cleavage, fluorescence; 0.83% of 360,000 active; P26358; inhibition (reported as % activation of signal), % at 10 µM; in the data active means inhibition above about 50%
DNMT1 confirm: confirmation of human DNMT1 inhibitors. AID 602385. 8% of 2,300 active. inhibition, % at 10 µM. shares compounds with DNMT1 inh. DNMT1 molecular beacon HinP1I cleavage, fluorescence;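 active means average inhibition of at least 30% in the single-concentration confirmation test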
DNMT1 interf: shows spectral interference in the DNMT1 beacon assay. shares compounds with DNMT1 inh. DNMT1 molecular beacon spectral interference counterscreen, fluorescence 485/520. activation (fluorescence interference), % at 10 µM. 1% of 2,300 active;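 active means activation of at least 30% at 10 µM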;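 further: DNMT1 catalytic domain with a HinP1I cleavage step and a FAM/dabcyl DNA beacon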
* marks the source's active call; other numbers are inactive results; · = not tested or not shown.

SMILES | NadD block | Scp1 inh | LMPTP block | SUMO1 PPI mod | STEP inh | DNMT1 inh | DNMT1 confirm | DNMT1 interf
Cc1ccc(C2(C(F)(F)F)NC(=O)N3CCCN=C3S2)cc1 (stereo unspecified) | 6 | -5 | -1 | -3 | 0 | 0 | · | ·
CCC(Oc1ccccc1)C(=O)Nc1ccccc1OC (stereo unspecified) | 1 | -10 | 0 | -3 | 2 | -1 | · | ·
Cc1sc2ncnc(NC(C)C(=O)O)c2c1C (stereo unspecified) | -2 | 1 | 0 | 1 | -2 | 55* | 1 | -3
Cn1cc(Cl)c(C(=O)Nc2nc3ccccc3s2)n1 | -6 | -8 | -1 | -3 | 1 | -3 | · | ·
CC(C)c1ccc(NC(=O)C(c2ccccc2)N2CCOCC2)cc1 (stereo unspecified) | 2 | -6 | 50* | 8 | -1 | 71* | 2 | 4
COc1cc(S(=O)(=O)NCCOC23CC4CC(CC(C4)C2)C3)c(OC)cc1Cl | -6 | -7 | 0 | 2 | 1 | 107* | -2 | 3
CCc1ccc(CN2CCC(C(=O)Nc3ccc(-n4nc(C)cc4C)cc3)CC2)o1 | -8 | -5 | 1 | 5 | 0 | -2 | · | ·
N#CCSc1nnc(-c2ccc(F)cc2)n1N | -4 | -1 | -2 | 3 | -1 | 92* | 5 | 4
Cc1ccc(/C=C/C(=O)Nc2nnc(SCc3ccc(C#N)cc3)s2)o1 | 15 | -1 | 1 | 5 | 3 | 44 | 19 | 3
Cc1ccc(-c2nc3ccccc3s2)cc1NC(=S)NC(=O)/C=C/c1ccco1 | 24 | -8 | 0 | 13 | 6 | 54* | -2 | -5
COC(=O)COc1ccc(S(=O)(=O)Nc2ccc(C(N)=O)cc2)cc1 | -2 | -4 | -1 | -1 | -2 | 3 | · | ·
O=C(CCCCCn1c(=S)[nH]c2cc3c(cc2c1=O)OCO3)N1CCN(c2ccccc2)CC1 | 24 | -6 | 2 | 1 | 4 | 66* | -2 | -6
Cc1ccc(CNC(=O)C(=O)NCC2CCCN2S(=O)(=O)c2cc(C)ccc2C)cc1 (stereo unspecified) | -9 | -15 | 1 | 0 | 0 | 0 | · | ·
O=c1nc(Nc2ccccc2)sc2ccc([N+](=O)[O-])cc12 | 2 | 43 | 26 | -10 | 6 | 57* | 1 | -3
COc1cc(OC)c2ccc(=O)oc2c1C(CC(=O)N1CCCC1)c1ccc2c(c1)OCO2 (stereo unspecified) | 4 | 48 | 2 | -2 | 8 | 72* | 0 | -4
Cc1nc(N2CCCCC2)c2sc(=S)n(C)c2n1 | 2 | -8 | 3 | 11 | 2 | -1 | · | ·
COC(=O)c1ccccc1-c1ccc(/C=C2\C(=O)N(c3ccccc3)N=C2c2ccccc2)o1 | 9 | -8 | 5 | 39 | 3 | 14 | · | ·
CCOC(=O)C1CCN(Cc2cn[nH]c2-c2ccccc2)CC1 | 5 | 0 | -1 | 2 | 2 | -2 | · | ·
COc1ccc(CCNC(=O)CSCc2ccc([N+](=O)[O-])cc2)cc1 | 1 | -8 | 0 | -12 | -2 | -1 | · | ·
CCN(C(=O)Cn1c(=O)n(-c2cc(OC)c(OC)c(OC)c2)c(=O)c2ccccc21)c1cccc(C)c1 | 0 | -8 | -1 | 4 | -3 | 130* | 3 | 2
CCCCn1c(N)c(N(CCC(C)C)C(=O)c2ccc(-c3ccc([N+](=O)[O-])cc3)o2)c(=O)[nH]c1=O | 16 | -7 | -4 | -9 | 2 | 84* | 0 | 7
COc1ccc(-c2cc(=O)c3ccc(O)cc3o2)cc1 | -4 | -4 | 1 | -4 | -2 | -3 | · | ·
COc1cccc(N=Nc2c(=O)[nH]n3c(=O)c4c([nH]c23)CCC4)c1 | 19 | 23 | 13 | -10 | 4 | 60* | -1 | -5
CCN(C(=O)COC(=O)CCOc1ccc(C(C)(C)C)cc1)c1c(N)n(Cc2ccccc2)c(=O)[nH]c1=O | 1 | -5 | -1 | 1 | -2 | 63* | -1 | 4
O=C(O)CSCC(=O)NCc1ccc(Cl)cc1 | 1 | -8 | -1 | -1 | 0 | 3 | · | ·
SMILES | NadD block | Scp1 inh | LMPTP block | SUMO1 PPI mod | STEP inh | DNMT1 inh | DNMT1 confirm | DNMT1 interf
O=C(O)c1ccc(-n2nnnc2SCc2cccc(Br)c2)cc1 | -6 | -12 | -3 | 2 | -1 | 1 | · | ·
Cc1ccc(NC(=O)CSc2nc3[nH]c(=O)cc(O)c3s2)c(Br)c1 | 1 | 3 | 3 | 8 | -1 | 7 | · | ·
O=C(OCC(=O)N1N=C(c2ccc(Cl)cc2)CC1c1ccco1)c1cccnc1 (stereo unspecified) | 25 | 17 | 10 | 9 | -1 | 81* | 3 | 3
O=C(N=c1ccn(-c2nc3ccccc3nc2NS(=O)(=O)c2ccccc2)cc1)c1cccs1 | 19 | 8 | 16 | -46 | -5 | 9 | · | ·
O=C(Nc1ccccc1)c1nc[nH]c1C(=O)NCCCCNC(=O)c1[nH]cnc1C(=O)Nc1ccccc1 | 24 | 0 | 0 | -4 | -5 | -15 | · | ·
Nc1c(C(=O)C2CC2)sc2nc(-c3cccs3)cc(C(F)(F)F)c12 | 1 | -7 | -3 | -6 | -48 | 68* | 12 | 34*
NC(=O)CC(NC(=O)Cc1ccc(Br)cc1)c1ccc(NCCc2ccc(Cl)cc2)c([N+](=O)[O-])c1 (stereo unspecified) | -8 | -4 | 3 | -4 | 3 | 58* | 2 | -2
O=C1c2oc3ccc(Cl)cc3c(=O)c2C(c2cccc(Br)c2)N1CCO (stereo unspecified) | 3 | -3 | 0 | -13 | 0 | 61* | 1 | 3
Cc1ccc(NC(=O)C2CCCN(S(=O)(=O)c3cccnc3)C2)c(C)c1 (stereo unspecified) | 5 | -3 | -1 | 3 | -4 | 2 | · | ·
N#Cc1nc(-c2ccc(OCc3ccc(Cl)cc3)cc2)oc1N1CCC(C(N)=O)CC1 | -4 | 0 | 3 | 71* | 8 | 67* | -1 | 2
CC(Oc1cccc(Cl)c1)C(=O)Nc1ccncc1 (stereo unspecified) | 1 | 1 | -2 | 2 | 0 | 1 | · | ·
Clc1ccc2nc(-c3ccco3)c(Cc3ccccc3)n2c1 | 26 | · | 7 | 5 | -1 | 64* | 5 | 3
CCNC(=O)COC(=O)c1cc(-c2ccco2)nc2ccccc12 | 5 | 70* | 5 | -2 | 0 | 71* | 12 | 3
O=C(Nc1ccncc1)c1ccc(N2CCCC2=O)cc1 | -5 | -3 | -1 | 5 | -2 | -2 | · | ·
COc1ccc2nc(NC(=O)c3cccc(-c4cc5ccccc5oc4=O)c3)sc2c1 | 25 | 0 | 15 | -1 | 2 | 58* | 2 | -5
CCNC(=O)C1(c2ccccc2)CCCC1 | -4 | -5 | -1 | 4 | -2 | 2 | · | ·
